Rows were chosen to be rich in hits. Some 1.6% of all compounds tested hit in one or more screens of this group.
C8 TRAIL sens: caspase-8 TRAIL sensitization | NB7+C8 cells + TRAIL, ATPlite viability luminescence | inhibition (viability loss, TRAIL sensitization), % at 10 µM | actives 1% (n = 360,000);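 active = compounds causing at least 50% loss of cell viability in the single-dose screen, relative to plate controls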
FLuc stim CS: affects firefly luciferase, flagging false hits in luciferase stimulation screens. 200,000 tested, under 10 active. activation factor at 10 µM. ATPlite luciferase biochemical, luminescence, 10 min; 0 = ATP-free wells, 1 = DMSO control. P08659;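 active = luciferase activation factor, scaled between plate controls, of at least 2 with compound at 10 µM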
Target sequence (P08659 whole entry, looked up): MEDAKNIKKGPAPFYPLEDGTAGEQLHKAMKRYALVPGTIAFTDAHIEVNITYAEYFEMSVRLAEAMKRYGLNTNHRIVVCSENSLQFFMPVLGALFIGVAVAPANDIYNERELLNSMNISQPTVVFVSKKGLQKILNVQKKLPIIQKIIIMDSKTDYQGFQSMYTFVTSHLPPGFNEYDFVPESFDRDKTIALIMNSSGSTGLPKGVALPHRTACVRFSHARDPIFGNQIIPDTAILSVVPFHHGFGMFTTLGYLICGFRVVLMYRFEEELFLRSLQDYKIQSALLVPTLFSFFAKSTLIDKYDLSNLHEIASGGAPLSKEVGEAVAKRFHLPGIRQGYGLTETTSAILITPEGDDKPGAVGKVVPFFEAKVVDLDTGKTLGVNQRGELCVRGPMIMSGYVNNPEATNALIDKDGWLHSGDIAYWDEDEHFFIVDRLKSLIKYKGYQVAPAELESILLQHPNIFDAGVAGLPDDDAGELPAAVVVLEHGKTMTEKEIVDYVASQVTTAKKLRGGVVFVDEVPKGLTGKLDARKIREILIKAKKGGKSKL
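System: cell-free luciferase reagent; medium: PBS as buffer for the ATP substrate; doses: test compounds dosed from 2 mM stocks in 100% DMSO; incubation: 10 min, room temperature; measured by: luminescence from luciferase reaction; read-out: luciferase activation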
PPC-1+TRAIL kill: compounds killing PPC-1 cancer cells with TRAIL present (potentiator screen, no TRAIL-free arm); PPC-1 cells + TRAIL, ATPLite viability luminescence; cell killing (% activity), % at 4 µM or 5 µM; actives 0.41% (n = 220,000);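 active = cell killing above 50% in the first pass at 4 µM, then a duplicate retest at 5 µM averaging 50% or more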;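 note: plate controls were cells with TRAIL plus DMSO for no effect and medium-only wells lacking cells for full effect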
FLuc inh counter: Photinus pyralis luciferase inhibition counter-screen; ATPLite firefly luciferase biochemical luminescence, 10 min; inhibition, % at 10 µM; actives 1.5% (n = 200,000); AID 1006; P08659;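 active = inhibition above about 50% when tested at 10 µM, limit read from the data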
PPC-1 tox: kills PPC-1 cells; shares compounds with PPC-1+TRAIL kill; PPC-1 viability, ATPlite luminescence, overnight; cytotoxicity, % at 5 µM; actives 50% (n = 1,200); AID 1447;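 active = reconfirmed compounds whose average cytotoxicity reaches 50% or more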;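 note: 0% = DMSO-treated cells and 100% = wells holding medium but no cells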
Numbers without * were called inactive; · = no result given.

SMILES	C8 TRAIL sens	FLuc stim CS	PPC-1+TRAIL kill	FLuc inh counter	PPC-1 tox
COC(=O)C1=C(C)N(CC(C)C)C(=O)C1	1.1	1	12.9	1.1	12.6
Cc1ccc(Cl)cc1NC(=O)c1ccc(CSc2nnnn2C)cc1	11.6	1	-15.8	0.7	·
Fc1ccc(-c2cnn3c(-c4cccs4)ccnc23)cc1	67.7*	0.2	59.4*	83.4*	52.8*
O=C(CSc1n[nH]c(-c2ccncc2)n1)Nc1ccc(Cl)c(C(=O)O)c1	-2.8	·	·	·	·
Cc1cc(/C=N/Nc2ncnc(N)c2[N+](=O)[O-])c(C)n1-c1ccccc1	85.1*	·	86.5*	·	87.1*
CCOc1cc(NC(=O)c2ccccn2)c(OCC)cc1NC(=O)c1ccccc1	-5.8	1	·	0.2	·
CCOC(=O)c1ccccc1NC(=O)COC(=O)c1cc([N+](=O)[O-])ccc1N1CCOCC1	12.0	·	·	·	·
CSc1ccccc1NC(=O)CN(C)C(=O)C1CCN(C(=O)Nc2ccccc2)CC1	-20.7	·	·	·	·
CCNC(=S)NNC(=O)c1cc(-c2ccc(OCC)cc2)nc2ccccc12	85.7*	0	93.0*	98.2*	93.0*
COc1ccc(OC)c(S(=O)(=O)NC2CCSc3ccccc32)c1 (centres undefined)	0.0	·	·	·	·
COCc1cc(CN2CCCC2)c(O)c2ncccc12	-3.2	1	-2.4	-1.7	·
CN(C)c1ccc(/C=C/c2ccc3ccccc3[n+]2C)cc1	36.0	0.7	39.5	31.9	·
COc1cc(C(=O)N=c2sc3ccccc3n2C)cc(OC)c1OC	0.6	1	13.5	-4.1	·
CCN(CC)C(=O)Cn1cc(S(=O)(=O)CC(=O)NCc2ccc(F)cc2)c2ccccc21	17.3	·	·	·	·
Cc1ccc(-n2c(-c3ccccc3)c[n+]3c2CCc2ccccc2-3)c(C)c1	37.2	1.1	25.1	-8.8	22.6
CCN(CC)S(=O)(=O)c1ccc(NC(=O)Nc2cccc(C(F)(F)F)c2)cc1	68.7*	1.1	1.7	-7.7	·
O=C(O)CSc1nnc(-c2ccc(Cl)cc2Cl)n1Cc1ccccc1	7.9	·	·	·	·
O=C(c1ccc(COc2ccccc2Br)o1)N1N=C(C(F)F)CC1(O)C(F)F (centres undefined)	14.5	1	3.2	-4.2	·
O=C(CCCCn1c(=O)c2ccccc2n(Cc2ccc(F)cc2)c1=O)NCc1ccco1	15.5	1	-3.6	-4.4	2.1
COc1ccc(/C=N\n2nnc3ccccc32)cc1	55.3*	0.3	38.6	68.8*	35.6
Cc1cccc(/C(N)=N/OC(=O)c2ccc(Cl)cc2Cl)c1	62.3*	0.1	45.6	89.9*	·
N/C(=N\OC(=O)c1ccc(Cl)cc1)c1ccn[nH]1	83.2*	·	·	·	·
CCn1c(=O)c2sccc2n(CC(=O)NCCC2=CCCCC2)c1=O	-7.7	·	·	·	·
O=C(C1CCCO1)N(c1cccc(Cl)c1)C1C=CS(=O)(=O)C1 (centres undefined)	-6.5	1	3.9	-2.4	12.1
Cc1nc2c(-c3ccc(F)cc3)c(C)nn2c(C)c1CCC(=O)Nc1ccccc1F	10.7	·	-4.5	·	·
SMILES	C8 TRAIL sens	FLuc stim CS	PPC-1+TRAIL kill	FLuc inh counter	PPC-1 tox
Cc1cccc(/C(N)=N/OC(=O)c2cccc3ccccc23)c1	92.4*	·	·	·	·
COc1ccccc1NC(=O)c1coc(=O)c(Br)c1	-7.6	·	-7.7	·	·
COC(=O)c1cc2cc(Cl)ccc2nc1SC	-9.7	·	7.5	·	·
Cc1cc(C(=O)CN2C(=O)c3ccccc3S2(=O)=O)c(C)n1CC1CCCO1 (centres undefined)	82.5*	0.6	86.0*	42.3	85.2*
COc1ccc(C(C)=O)cc1CSc1ccc(S(=O)(=O)N2CCOCC2)cn1	2.8	·	·	·	·
CCOC(=O)C(=CNc1ccc2c(c1)c1ccccc1n2CC)C(=O)OCC	-20.4	·	10.7	·	·
Nc1nnc(CSCc2cccc(Br)c2)s1	-14.8	1	-16.1	1.4	·
CCc1nn(C(C)C(=O)NCc2ccc(Cl)cc2)c(=O)c2cc3occc3n12 (centres undefined)	-6.3	·	·	·	·
Cc1cc(N=Nc2ccc(C)c(N=Nc3cc(C)c(N)cc3N)c2)c(N)cc1N	50.9*	·	64.2*	·	63.0*
CCOc1ccc(N(C(=O)C2CCCO2)C2C=CS(=O)(=O)C2)cc1 (centres undefined)	-5.9	1.1	28.7	-5.8	·

Bioassay records deposited in PubChem by Sanford-Burnham Center for Chemical Genomics.
